# mABHD4 FP = ABHD4 inhibitors, primary screen, biochemical, fluorescence polarization, mouse; (Lyso)-N-acylphosphatidylethanolamine lipase (Mus musculus), Q8VD66; purified mABHD4, FP-Rh probe fluorescence polarization; inhibition, % at 8.92 µM; 370,000 tested, 0.54% active; AID 720543, 2013;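 active = inhibition exceeding the mean over every tested compound plus 3 SD, cut at about 30% in these data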;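 also: 0% = plate median of compound wells and 100% = S159A mutant with DMSO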
# Target sequence (Q8VD66 whole entry, looked up): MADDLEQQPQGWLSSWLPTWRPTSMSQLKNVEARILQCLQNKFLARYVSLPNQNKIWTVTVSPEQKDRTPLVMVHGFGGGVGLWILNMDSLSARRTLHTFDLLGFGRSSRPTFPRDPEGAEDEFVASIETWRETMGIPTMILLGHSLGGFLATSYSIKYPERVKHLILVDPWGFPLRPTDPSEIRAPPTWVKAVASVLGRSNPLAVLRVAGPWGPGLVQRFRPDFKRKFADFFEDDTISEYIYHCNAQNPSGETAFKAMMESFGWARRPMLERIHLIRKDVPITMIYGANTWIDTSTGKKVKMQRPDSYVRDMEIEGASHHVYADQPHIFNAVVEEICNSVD
#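 Test system: mouse ABHD4 enzyme, wild type. Reagent: FP-Rh fluorescent activity-based probe, added after compound pre-incubation. Timing: pre-incubation 45 min, probe exposure 60 min, at 25 °C. Technique: FP readout, ex 525 nm / em 598 nm. Benchmarks: high control S159A mutant with DMSO, low control median of compound wells.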
# HTRA1 inh = HTRA1 serine protease inhibitors, primary screen, biochemical, fluorescence polarization, HTS; recombinant HTRA1, FP-rhodamine activity-based probe; 340,000 tested, 0.5% active; inhibition, % at 5.96 µM; in the data active = inhibition above about 36%;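 also: 0% = enzyme with DMSO and 100% = wells lacking enzyme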
# PRMT1 FP inh = PRMT1 methyltransferase inhibitors, primary screen, biochemical, fluorescence polarization; recombinant PRMT1, activity-based probe fluorescence polarization; AID 652257, 2013; Protein arginine N-methyltransferase 1 (Homo sapiens), Q99873; 370,000 tested, 1.3% active; inhibition, % at 2.79 µM;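 active = inhibition above about 21% made by adding two undisclosed values, limit read from the data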
# TCR CD3 inh = inhibitors of human TCR-CD3 interaction, primary screen, biochemical, fluorescence, TAMRA-labeled TCR probe; inhibition, % at 9.4 µM; AID 651800, 2012; T-cell receptor (TCR); 360,000 tested, 0.37% active;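 also: recombinant mutant TCR 2C K166C tagged with TAMRA read by polarization; 0% = receptor in buffer alone and 100% = receptor with positive control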
# SIAE inh = human SIAE inhibitors, primary screen, biochemical, fluorescence polarization, FP-Rh probe, 1536-well HTS; Sialate O-acetylesterase (Homo sapiens), Q9HAT2; SIAE FP-Rh probe binding; inhibition, % at 9.66 µM; 370,000 tested, 0.69% active; AID 1053197, 2014;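 active = inhibition above a cutoff: mean of compounds within the control limits plus 3 SD of those, cut at about 17% in these data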;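 also: 0% = plate median of compound wells and 100% = probe without SIAE protein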
# HTRA1 conf = HTRA1 protease inhibitors, retest, confirmation, biochemical, fluorescence polarization; shares compounds with HTRA1 inh; recombinant HTRA1, FP-rhodamine activity-based probe; inhibition, % at 5.96 µM; 1,600 tested, 66% active;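 active = mean inhibition over three repeats above a set limit taken from the earlier primary screen, cut at about 37% in these data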;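 also: 0% = HTRA1 with DMSO and 100% = wells lacking HTRA1; inhibitors block probe binding so polarization drops and inhibition rises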
# BSA probe FL = compounds interfering with TAMRA-BSA probe, counter-screen for TCR-CD3 interaction inhibitor project, biochemical, fluorescence, TAMRA-labeled BSA. 1,200 tested, 10% active. TAMRA-labeled BSA probe fluorescence counterscreen. inhibition, % at 9.4 µM. shares compounds with TCR CD3 inh; in the data active = inhibition above about 23%;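 also: 0% = buffer low control and 100% = reference high control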
# TCR-CD3 inh conf = TCR-CD3 interaction inhibitors, retest, confirmation, biochemical, fluorescence, TAMRA-labeled TCR probe. shares compounds with TCR CD3 inh. TAMRA-labeled TCR probe fluorescence binding assay. inhibition, % at 9.4 µM. 1,200 tested, 48% active. AID 652036, 2013
# * marks the source's active call; other numbers are inactive results; . = no result given. Shown are actives, neighbours in structure and some others; about 2.7% of the full set was active somewhere. Rule as the data show it, unless noted: active = inhibition above about 19%; inactive = the rest.
SMILES,mABHD4 FP,HTRA1 inh,PRMT1 FP inh,TCR CD3 inh,SIAE inh,HTRA1 conf,BSA probe FL,TCR-CD3 inh conf
O=C(O)c1ccccc1C(=O)Nc1ccc(S(=O)(=O)Nc2nccs2)cc1,4,3,24*,38*,2,.,6,4
Cc1cccc(NC(=O)c2ccc(C)c(S(=O)(=O)N3CCCCC3)c2)n1,-8,-7,7,-11,-3,.,.,.
C#CCNC(=O)C[C@H]1C[C@@]2(C(=O)OC)C(=C[C@H](COCc3ccccc3)O[C@@H]2C)N(Cc2ccc3c(c2)OCO3)C1=O,6,.,5,-1,8,.,.,.
COC(=O)C1=C(C)N(Cc2ccccc2C(F)(F)F)C(=NCc2cccc(C(F)(F)F)c2)NC1c1ccc(F)cc1 (centres undefined),12,.,-4,10,-10,.,.,.
C=CCN(CC#CC(=C)C)CC1CC1,4,.,1,.,1,.,.,.
Cc1ccc(/C=C2\SC(=S)N(CCC(=O)NNC(=O)c3ccccc3O)C2=O)cc1,13,38*,0,29*,6,59*,-9,33*
O=C(NC1CC1)c1sc2ccccc2c1Cl,-2,3,4,-6,-2,.,.,.
N#C/C(=C\c1ccncc1)C(=O)Nc1ccc(C(=O)O)cc1,-11,3,-3,3,-12,.,.,.
O=C(N/N=C/c1ccc(O)c(O)c1)N/N=C/c1ccc(O)c(O)c1,27,38*,24*,65*,-12,19,-13,81*
O=c1c(CN2CCN(c3ccccn3)CC2)coc2ccccc12,1,2,-3,0,1,.,.,.
COc1ccc2nc(C)cc(SCC(=O)N/N=C/c3ccc(O)c(O)c3)c2c1,18,38*,6,40*,-5,59*,-15,71*
CC(C)N(C)c1ncnc2c1ncn2[C@H]1CN(Cc2ccc(F)cc2)C[C@@H](CO)O1,0,.,-6,-5,2,.,.,.
CC(=O)NC(C)c1cc(Cl)c2cccnc2c1O (centres undefined),4,41*,1,-1,1,52*,.,.
CC(OC(=O)c1ccc(NC(=O)CC#N)cc1)C(=O)Nc1ccc2c(c1)OCCO2 (centres undefined),-63,-24,-1,2,-34,.,.,.
CCc1noc(C)c1C(=O)Oc1ccc(N(C)S(=O)(=O)c2ccccc2)cc1,-13,36*,2,-14,5,30,.,.
O=C(Cc1ccccc1)N1O[C@H]2C=C[C@@H]1C2,-5,.,-5,5,10,.,.,.
O=C(CCN1CCN(c2ccccc2)CC1)N/N=C/c1ccc(O)c(O)c1O,24,47*,23*,30*,12,37*,-5,24*
Cc1ccc(/C=C2\SC(=S)N(CCCC(=O)NNC(=O)c3ccccc3O)C2=O)cc1,9,37*,-3,33*,8,53*,-3,22*
CN(C)c1ccc(Cc2cc3c(O)ccc(O)c3cc(Cc3ccc(N(C)C)cc3)c2=O)cc1,83*,84*,79*,43*,56*,72*,17,38*
Cc1c(O)cc2c(c1O)C(=O)CC(c1ccc(O)cc1)O2 (centres undefined),-3,3,2,34*,-2,.,0,22*
CC(NC(=O)C(NC(=O)OCc1ccccc1)C(C)O)C(=O)OCc1ccccc1 (centres undefined),7,.,-1,0,4,.,.,.
Cc1cc(/C=C2/SC(=O)N(CC(=O)N3CCOCC3)C2=O)c(C)n1-c1ccccc1F,3,4,-2,6,-1,.,.,.
COc1ccc(NC(=O)Nc2ccc(F)cc2F)cc1,2,6,-1,5,2,.,.,.
COc1ccc(-c2cc(=O)oc3c(O)c(O)ccc23)cc1,27,73*,9,21*,-1,86*,-2,14
CCn1c(COc2ccc(C)cc2)nnc1SCC(=O)Nc1ccccc1-c1ccccc1,1,.,-1,.,-7,.,.,.
SMILES,mABHD4 FP,HTRA1 inh,PRMT1 FP inh,TCR CD3 inh,SIAE inh,HTRA1 conf,BSA probe FL,TCR-CD3 inh conf
O=C(NN=Cc1c(O)ccc2ccccc12)c1ccc2c(c1)OCO2,21,37*,0,21*,8,17,-17,22*
Cc1ccccc1CC(=O)Nc1ccc(S(=O)(=O)N2CCOCC2)cc1,-4,-1,-2,9,-5,.,.,.
O=C(COC(=O)/C=C/c1ccc(Br)o1)Nc1ccc2[nH]c(=O)[nH]c2c1,6,0,-2,11,4,.,.,.
CCN(CC)C(=O)CSc1nnc(-c2ccccn2)n1C,-1,.,1,.,0,.,.,.
CC(C)[C@H](NC(=O)[C@@H]1CSC2c3ccccc3C(=O)N21)C(=O)NCc1ccco1 (some centres undefined),5,0,5,-2,3,.,.,.
C/C(CC(=O)Nc1ccccn1)=N\NC(=O)c1ccccc1O,17,56*,2,45*,11,26,23*,37*
O=C(CSc1nc2ccccc2s1)Nc1ccc(Cl)c(C(=O)O)c1,-12,-1,15,-2,0,.,.,.
COc1cc(/C=N/NC(=O)c2cccc(NC(=O)c3ccccc3C)c2)ccc1O,7,-9,-2,-2,7,.,.,.
C[C@H]1CN([C@@H](C)CO)C(=O)CCCn2cc(nn2)CO[C@@H]1CN(C)S(=O)(=O)c1ccc(Oc2ccccc2)cc1,-7,3,1,-6,-2,.,.,.
O=C(O)C1Nc2c(O)cc(Cl)c([N+](=O)[O-])c2C2C=CCC12 (centres undefined),61*,66*,36*,91*,53*,63*,-19,51*
CCOC(=O)c1c(C)[nH]c(C(=O)N/N=C/c2cc([N+](=O)[O-])ccc2O)c1C,1,14,1,21*,-1,.,-10,41*
CC(=O)c1ccc(NC(=O)CN2C(=O)/C(=C/C(C)=C/c3ccccc3)SC2=S)cc1,-54,-31,4,24*,-146,.,17,49*
Cc1ccc(NS(=O)(=O)c2ccc(-c3coc(C)n3)cc2)c(Cl)c1,-7,-9,3,2,-6,.,.,.
O=[N+]([O-])c1cncc2[nH]cnc12,7,.,-1,.,-6,.,.,.
Cc1cccc(OCc2nn[nH]n2)c1C,2,6,1,-6,5,.,.,.

# From PubChem
